According to ChEMBL document CHEMBL4138258 (ACS Med Chem Lett, 2017):
pEC50, pIC50: −log10 of the molar value. Converted amounts (≈) assume the structure as drawn. The source made the active and inactive calls.

Legend:
Rattus norvegicus [1] = test: Analgesic activity in Sprague-Dawley rat MIA-induced osteoarthritic pain model assessed as increase in paw withdrawal threshold at 3 mg/kg, ip by von Frey filaments assay; assay type: functional, organism-based
Outline: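 Rat MIA osteoarthritis pain model, with analgesia read as von Frey paw withdrawal threshold. In blocking runs, 3 mg/kg IP agonist was combined with the CB2 antagonist AR401733 (10 mg/kg PO) or the CB1 antagonist rimonabant (10 mg/kg PO).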

Rattus norvegicus [2] = test: Toxicity in Sprague-Dawley rat MIA-induced osteoarthritic pain model assessed as induction of tachyphylaxis at 10 mg/kg, ip administered twice daily for 5 days measured 1 hr post dose at 1 day interval for 5 days during compound dosing; assay type: organism-based; details: in vivo
Outline: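 MIA-treated rats were dosed IP twice daily for 5 days. Reversal of hypersensitivity was measured by von Frey paw withdrawal threshold 1 h after the morning dose on days 1, 3 and 5. Morphine was given on the same regimen for comparison.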

Cannabinoid receptor 2 [3] = target: Cannabinoid receptor 2 (Homo sapiens, UniProt P34972); test: Agonist activity at recombinant human CB2 receptor expressed in HEK293 cells assessed as increase in beta arrestin recruitment measured after 2 to 3 hrs by PathHunter assay relative to CP55940; assay type: functional, cell-based
Chain of Cannabinoid receptor 2 (Homo sapiens, UniProt P34972) (P34972 whole entry): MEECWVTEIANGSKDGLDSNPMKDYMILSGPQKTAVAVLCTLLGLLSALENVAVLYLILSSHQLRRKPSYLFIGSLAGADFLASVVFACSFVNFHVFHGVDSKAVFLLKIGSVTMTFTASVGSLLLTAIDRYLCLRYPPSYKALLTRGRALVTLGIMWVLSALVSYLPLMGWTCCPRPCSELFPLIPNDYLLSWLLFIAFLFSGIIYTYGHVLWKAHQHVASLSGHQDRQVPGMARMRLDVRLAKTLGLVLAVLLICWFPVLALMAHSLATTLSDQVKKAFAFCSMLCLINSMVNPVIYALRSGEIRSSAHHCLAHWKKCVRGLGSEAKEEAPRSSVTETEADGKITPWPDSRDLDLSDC

Cannabinoid receptor 2 [4] = target: T1, Cannabinoid receptor 2 (Rattus norvegicus, UniProt Q9QZN9); test: Agonist activity at recombinant rat CB2 receptor expressed in HEK293 cells assessed as increase in beta arrestin recruitment measured after 2 to 3 hrs by PathHunter assay; assay type: functional, cell-based
T1 sequence (Q9QZN9 whole entry): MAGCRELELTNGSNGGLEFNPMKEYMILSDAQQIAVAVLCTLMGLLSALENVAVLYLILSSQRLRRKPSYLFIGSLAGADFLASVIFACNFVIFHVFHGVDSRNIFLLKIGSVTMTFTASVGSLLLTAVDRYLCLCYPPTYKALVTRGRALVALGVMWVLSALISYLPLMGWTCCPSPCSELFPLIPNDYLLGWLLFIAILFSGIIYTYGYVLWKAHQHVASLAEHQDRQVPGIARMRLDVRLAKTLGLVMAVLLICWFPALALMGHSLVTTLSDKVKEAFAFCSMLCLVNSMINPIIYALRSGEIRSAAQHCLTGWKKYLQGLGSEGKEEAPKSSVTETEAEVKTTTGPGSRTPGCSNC

[5] = target: T2, Cannabinoid receptor 2 (Rattus norvegicus) (UniProt Q9QZN9); test: Agonist activity at recombinant rat CB2 receptor expressed in HEK293 cells assessed as increase in beta arrestin recruitment measured after 2 to 3 hrs by PathHunter assay relative to CP55940; assay type: functional, cell-based
T2 sequence (whole entry): T1 sequence (Q9QZN9 whole entry)
Outline: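 Beta-arrestin recruitment EC50 is the mean of three or more independent experiments (logSD < 0.4). Intrinsic activity (Emax) is expressed relative to CP-55,940 set at 100.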

Cannabinoid receptor 1 = Cannabinoid receptor 1 (Rattus norvegicus, UniProt P20272); test: Agonist activity at recombinant rat CB1 receptor expressed in HEK293 cells assessed as increase in beta arrestin recruitment measured after 2 to 3 hrs by PathHunter assay; assay type: functional, cell-based
Chain of Cannabinoid receptor 1 (P20272 whole entry): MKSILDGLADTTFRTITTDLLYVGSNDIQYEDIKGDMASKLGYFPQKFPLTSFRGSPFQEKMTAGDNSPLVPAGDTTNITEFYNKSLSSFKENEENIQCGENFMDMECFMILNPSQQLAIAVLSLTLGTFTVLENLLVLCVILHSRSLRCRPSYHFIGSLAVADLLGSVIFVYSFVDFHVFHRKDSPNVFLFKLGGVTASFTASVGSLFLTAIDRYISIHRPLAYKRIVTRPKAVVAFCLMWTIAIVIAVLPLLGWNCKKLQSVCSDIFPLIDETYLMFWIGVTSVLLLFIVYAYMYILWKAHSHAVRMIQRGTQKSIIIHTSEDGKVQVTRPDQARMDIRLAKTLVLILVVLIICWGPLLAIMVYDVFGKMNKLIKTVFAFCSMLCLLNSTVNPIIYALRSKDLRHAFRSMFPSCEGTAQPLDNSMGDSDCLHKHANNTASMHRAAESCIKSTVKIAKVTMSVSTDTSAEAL

[6] = target: T2, Cannabinoid receptor 2 (Rattus norvegicus); test: Induction of recombinant HA-tagged rat CB2 receptor internalization expressed in CHOK1 cells at 10 uM measured after 1 hr by time-resolved flow cytometry relative to CP55940; assay type: functional, cell-based
[7] = Half life in human liver microsomes; assay type: ADME, microsome
[8] = Half life in rat liver microsomes; assay type: ADME, microsome
[9] = Half life in mouse liver microsomes; assay type: ADME, microsome
[10] = Ratio of drug level in brain to plasma in Sprague-Dawley rat at 3 mg/kg, po measured after 2 hrs; assay type: ADME, organism-based; details: brain and plasma, read-out: BPR
[11] = Protein binding in mouse plasma assessed as unbound fraction; assay type: ADME, cell-free
[12] = Protein binding in rat plasma assessed as unbound fraction; assay type: ADME, cell-free
[13] = Protein binding in dog plasma assessed as unbound fraction; assay type: ADME, cell-free, Canis lupus familiaris
[14] = Protein binding in monkey plasma assessed as unbound fraction; assay type: ADME, cell-free, Macaca mulatta; details: rhesus monkey
[15] = Protein binding in human plasma assessed as unbound fraction; assay type: ADME, cell-free
Rattus norvegicus [16] = test: Analgesic activity in po dosed Sprague-Dawley rat MIA-induced osteoarthritic pain model assessed as increase in paw withdrawal threshold after 1 hr by von Frey filaments assay; assay type: functional
Outline: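 Von Frey paw withdrawal thresholds were read 1 h post-dose to assess late-phase hypersensitivity. ED50 was derived from the dose-response.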

Rattus norvegicus [17] = test: Inhibition of paw withdrawal threshold in Sprague-Dawley rat MIA-induced osteoarthritic pain model at 10 mg/kg, po measured up to 4 hrs; assay type: organism-based; details: in vivo
Rattus norvegicus [18] = test: Analgesic activity in Sprague-Dawley rat MIA-induced osteoarthritic pain model assessed as increase in paw withdrawal threshold at 3 mg/kg, po after 1 hr in presence of CB2 inverse agonist AR401733 by von Frey filaments assay; assay type: functional, organism-based
Rattus norvegicus [19] = test: Analgesic activity in Sprague-Dawley rat MIA-induced osteoarthritic pain model assessed as increase in paw withdrawal threshold at 3 mg/kg, po after 1 hr in presence of CB2 antagonist […] by von Frey filaments assay; assay type: functional, organism-based
Rattus norvegicus [20] = test: Analgesic activity in Sprague-Dawley rat MIA-induced osteoarthritic pain model assessed as increase in paw withdrawal threshold at 3 mg/kg, po after 1 hr in presence of CB2 antagonist SR144528 by von Frey filaments assay; assay type: functional, organism-based
Rattus norvegicus [21] = test: Analgesic activity in Sprague-Dawley rat MIA-induced osteoarthritic pain model assessed as increase in paw withdrawal threshold at 3 mg/kg, po after 1 hr in presence of CB1 antagonist rimonabant by von Frey filaments assay; assay type: functional, organism-based
Rattus norvegicus [22] = test: Analgesic activity in Sprague-Dawley rat MIA-induced osteoarthritic pain model assessed as increase in paw withdrawal threshold at 3 mg/kg, ip administered twice daily for 5 days measured 1 hr post dose at 1 day interval for 5 days during compound dosing; assay type: functional, organism-based
Outline: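 Rats with MIA-induced late-phase hypersensitivity were dosed IP twice daily for 5 days. Von Frey paw withdrawal thresholds were measured 1 h after the morning dose on days 1, 3 and 5.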

[23] = Aqueous solubility of the compound at pH 2 to 7 using solid samples; assay type: physicochemical; details: aqueous solution
Cytochrome P450 1A2 = target: T3, Cytochrome P450 1A2 (Homo sapiens, UniProt P05177); test: Inhibition of CYP1A2 (unknown origin); assay type: ADME
T3 sequence (P05177 whole entry): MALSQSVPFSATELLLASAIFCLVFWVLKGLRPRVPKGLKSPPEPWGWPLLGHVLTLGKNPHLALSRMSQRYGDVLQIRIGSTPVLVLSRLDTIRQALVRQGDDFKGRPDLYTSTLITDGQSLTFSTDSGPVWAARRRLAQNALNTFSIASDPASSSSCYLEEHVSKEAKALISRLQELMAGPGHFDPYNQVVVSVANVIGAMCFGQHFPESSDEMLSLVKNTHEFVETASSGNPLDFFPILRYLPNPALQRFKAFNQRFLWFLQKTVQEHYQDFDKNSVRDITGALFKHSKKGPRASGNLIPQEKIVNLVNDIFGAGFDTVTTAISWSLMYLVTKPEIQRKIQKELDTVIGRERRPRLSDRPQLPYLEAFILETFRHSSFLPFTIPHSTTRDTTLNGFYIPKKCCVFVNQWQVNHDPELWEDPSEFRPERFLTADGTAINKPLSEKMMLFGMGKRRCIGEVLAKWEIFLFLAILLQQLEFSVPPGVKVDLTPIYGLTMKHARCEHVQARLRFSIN

Cytochrome P450 2C9 = Cytochrome P450 2C9 (Homo sapiens, UniProt P11712); test: Inhibition of CYP2C9 (unknown origin); assay type: ADME
Chain of Cytochrome P450 2C9 (P11712 whole entry): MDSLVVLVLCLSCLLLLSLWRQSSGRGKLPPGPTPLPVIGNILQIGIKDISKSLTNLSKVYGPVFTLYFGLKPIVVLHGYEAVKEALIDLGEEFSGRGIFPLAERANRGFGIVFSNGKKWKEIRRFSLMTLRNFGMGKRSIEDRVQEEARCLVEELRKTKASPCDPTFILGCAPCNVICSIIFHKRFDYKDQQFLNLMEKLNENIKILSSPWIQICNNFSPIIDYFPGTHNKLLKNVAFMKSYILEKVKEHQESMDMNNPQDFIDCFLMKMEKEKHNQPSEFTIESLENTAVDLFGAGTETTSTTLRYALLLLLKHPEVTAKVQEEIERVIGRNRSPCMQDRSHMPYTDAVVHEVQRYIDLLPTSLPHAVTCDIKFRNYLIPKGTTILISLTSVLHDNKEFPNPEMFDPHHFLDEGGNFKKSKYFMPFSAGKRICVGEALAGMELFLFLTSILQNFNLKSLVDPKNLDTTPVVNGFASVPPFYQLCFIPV

Cytochrome P450 2C19 = Cytochrome P450 2C19 (Homo sapiens, UniProt P33261); test: Inhibition of CYP2C19 (unknown origin); assay type: ADME
Chain of Cytochrome P450 2C19 (P33261 whole entry): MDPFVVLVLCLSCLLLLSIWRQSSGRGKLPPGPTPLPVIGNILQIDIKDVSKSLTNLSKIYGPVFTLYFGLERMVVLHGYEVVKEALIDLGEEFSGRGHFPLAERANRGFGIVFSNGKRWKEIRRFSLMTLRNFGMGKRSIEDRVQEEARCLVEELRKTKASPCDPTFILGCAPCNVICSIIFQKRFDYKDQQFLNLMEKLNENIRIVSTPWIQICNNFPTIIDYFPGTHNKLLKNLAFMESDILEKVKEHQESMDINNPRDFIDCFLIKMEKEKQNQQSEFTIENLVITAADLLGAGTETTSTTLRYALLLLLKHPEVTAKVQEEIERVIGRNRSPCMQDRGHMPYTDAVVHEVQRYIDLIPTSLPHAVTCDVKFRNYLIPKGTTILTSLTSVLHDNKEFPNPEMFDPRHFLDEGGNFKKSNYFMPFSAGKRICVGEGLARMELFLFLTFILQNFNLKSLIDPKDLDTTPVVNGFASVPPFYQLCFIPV

Cytochrome P450 2D6 = Cytochrome P450 2D6 (Homo sapiens, UniProt P10635); test: Inhibition of CYP2D6 (unknown origin); assay type: ADME
Chain of Cytochrome P450 2D6 (P10635 whole entry): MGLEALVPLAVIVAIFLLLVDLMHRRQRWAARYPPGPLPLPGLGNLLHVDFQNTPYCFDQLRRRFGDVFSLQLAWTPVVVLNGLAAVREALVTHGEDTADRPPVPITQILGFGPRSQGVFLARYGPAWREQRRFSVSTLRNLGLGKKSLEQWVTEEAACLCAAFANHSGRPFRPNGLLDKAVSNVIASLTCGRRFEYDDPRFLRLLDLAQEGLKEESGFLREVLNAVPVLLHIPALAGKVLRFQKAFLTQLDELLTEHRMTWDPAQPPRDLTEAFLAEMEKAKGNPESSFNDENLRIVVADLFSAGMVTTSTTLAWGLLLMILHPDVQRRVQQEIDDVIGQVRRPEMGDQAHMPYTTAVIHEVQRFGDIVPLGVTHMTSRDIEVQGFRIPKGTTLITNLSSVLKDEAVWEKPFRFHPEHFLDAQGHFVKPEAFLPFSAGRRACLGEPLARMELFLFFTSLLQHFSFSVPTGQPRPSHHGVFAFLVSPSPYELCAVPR

Cytochrome P450 3A4 = Cytochrome P450 3A4 (Homo sapiens, UniProt P08684); test: Inhibition of CYP3A4 (unknown origin); assay type: ADME
Chain of Cytochrome P450 3A4 (P08684 whole entry): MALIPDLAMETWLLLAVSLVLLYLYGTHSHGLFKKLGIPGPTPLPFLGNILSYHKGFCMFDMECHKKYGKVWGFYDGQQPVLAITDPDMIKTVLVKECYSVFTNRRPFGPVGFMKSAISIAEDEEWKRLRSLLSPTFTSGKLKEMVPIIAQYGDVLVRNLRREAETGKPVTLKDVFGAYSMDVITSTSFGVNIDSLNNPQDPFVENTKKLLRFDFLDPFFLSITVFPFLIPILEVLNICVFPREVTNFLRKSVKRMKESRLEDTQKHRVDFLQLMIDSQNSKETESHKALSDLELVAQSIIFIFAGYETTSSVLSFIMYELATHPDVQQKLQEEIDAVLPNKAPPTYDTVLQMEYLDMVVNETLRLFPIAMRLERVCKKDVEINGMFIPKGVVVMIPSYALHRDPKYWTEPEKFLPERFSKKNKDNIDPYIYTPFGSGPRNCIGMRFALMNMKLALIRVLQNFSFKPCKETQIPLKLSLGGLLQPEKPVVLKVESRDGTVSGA

[24] = target: T4, Voltage-gated inwardly rectifying potassium channel KCNH2 (Homo sapiens, UniProt Q12809); test: Inhibition of [3H]-astemizole binding to human ERG
T4 sequence (Q12809 whole entry): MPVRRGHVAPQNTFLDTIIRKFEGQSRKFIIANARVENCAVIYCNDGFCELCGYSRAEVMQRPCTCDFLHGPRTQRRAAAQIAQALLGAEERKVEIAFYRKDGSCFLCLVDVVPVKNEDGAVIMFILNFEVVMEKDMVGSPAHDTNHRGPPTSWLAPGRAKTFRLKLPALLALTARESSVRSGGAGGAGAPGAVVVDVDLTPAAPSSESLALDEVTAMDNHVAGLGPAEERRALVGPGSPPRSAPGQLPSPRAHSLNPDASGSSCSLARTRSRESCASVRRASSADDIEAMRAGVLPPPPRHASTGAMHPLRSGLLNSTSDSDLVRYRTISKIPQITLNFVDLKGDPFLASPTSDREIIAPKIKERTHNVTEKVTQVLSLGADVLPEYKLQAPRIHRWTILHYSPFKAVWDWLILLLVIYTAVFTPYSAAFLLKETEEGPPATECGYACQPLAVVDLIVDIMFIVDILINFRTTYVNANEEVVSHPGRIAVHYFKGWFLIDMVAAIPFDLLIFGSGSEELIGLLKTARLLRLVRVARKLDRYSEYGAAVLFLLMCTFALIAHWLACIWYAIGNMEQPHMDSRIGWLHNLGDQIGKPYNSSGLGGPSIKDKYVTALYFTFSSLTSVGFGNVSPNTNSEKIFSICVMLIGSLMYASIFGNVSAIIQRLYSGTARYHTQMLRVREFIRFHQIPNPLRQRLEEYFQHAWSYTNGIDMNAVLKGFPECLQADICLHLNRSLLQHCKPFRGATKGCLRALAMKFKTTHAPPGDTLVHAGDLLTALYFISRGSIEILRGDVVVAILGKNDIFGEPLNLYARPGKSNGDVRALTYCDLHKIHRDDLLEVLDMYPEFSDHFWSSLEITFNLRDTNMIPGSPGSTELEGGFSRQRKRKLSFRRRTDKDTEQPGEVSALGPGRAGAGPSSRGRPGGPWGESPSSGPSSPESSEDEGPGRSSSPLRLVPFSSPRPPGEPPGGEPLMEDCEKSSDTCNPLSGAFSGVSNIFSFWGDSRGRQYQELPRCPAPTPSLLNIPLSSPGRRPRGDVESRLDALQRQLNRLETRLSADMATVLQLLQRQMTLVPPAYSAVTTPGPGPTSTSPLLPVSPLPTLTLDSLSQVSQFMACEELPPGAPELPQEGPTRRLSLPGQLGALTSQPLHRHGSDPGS

[25] = target: T4, Voltage-gated inwardly rectifying potassium channel KCNH2; test: Inhibition of human ERG by patch-clamp method
HepG2 = test: Cytotoxicity against human HepG2 cells up to 1000 uM; assay type: cell-based
Outline: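 Essential Cell Function panel in live HepG2 cells, measuring several cellular parameters.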

Salmonella typhimurium [26] = test: Mutagenicity in Salmonella typhimurium in presence of liver S9 fraction by Ames test; assay type: toxicity, organism-based; details: salmonella enterica subsp. enterica serovar typhimurium
Salmonella typhimurium [27] = test: Mutagenicity in Salmonella typhimurium in absence of liver S9 fraction by Ames test; assay type: toxicity, organism-based; details: salmonella enterica subsp. enterica serovar typhimurium
Rattus norvegicus [28] = test: Toxicity in Sprague-Dawley rat assessed as change in core body temperature up to 100 mg/kg, po measured after 60 mins by rectal probe method; assay type: organism-based; details: in vivo, 1 h
Rattus norvegicus [29] = test: Acute toxicity in Sprague-Dawley rat assessed as lethargy at 300 mg/kg, po administered for 14 days measured on day 1 during compound dosing; assay type: organism-based; details: in vivo, 336 h
Outline: (§1)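 Male and female Sprague-Dawley rats in a 14-day dose-range-finding toxicity study with oral dose groups of 0, 30, 100 and 300 mg/kg. Animals were watched for clinical signs such as lethargy over the dosing period.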

Rattus norvegicus [30] = test: Acute toxicity in Sprague-Dawley rat assessed as lethargy at 300 mg/kg, po administered for 14 days measured on day 2 to 14 during compound dosing; assay type: organism-based; details: in vivo, 336 h; outline: as §1
Rattus norvegicus [31] = test: Acute toxicity in Sprague-Dawley rat assessed as hematological changes at 30 to 300 mg/kg, po administered for 14 days measured during compound dosing; assay type: organism-based; details: in vivo, 336 h
Rattus norvegicus [32] = test: Acute toxicity in Sprague-Dawley rat assessed as histopathological abnormalities at 30 to 300 mg/kg, po administered for 14 days measured during compound dosing; assay type: organism-based; details: in vivo, 336 h
[33] = Stability of the compound; assay type: physicochemical

CN1CC[C@]23c4c5ccc(O)c4O[C@H]2[C@@H](O)C=C[C@H]3[C@H]1C5 [MORPHINE]
Activity (Rattus norvegicus [1]): Active
Activity (Rattus norvegicus [2]): Toxic

CC(C)(C)[C@@H](CO)NC(=O)c1nn(-c2c[n+]([O-])ccn2)c2c1C[C@@H]1C[C@H]21 [OLORINAB]
Emax (Cannabinoid receptor 2 [3]): 106%
pEC50 (Cannabinoid receptor 2 [4]): 8.12
Emax [5]: 100%
pEC50 (Cannabinoid receptor 1): 4.52 to 5.00
Activity [6]: 106%
half-life [7]: > 1 h
half-life [8]: > 1 h
half-life [9]: > 1 h
Kp at 2 h [10]: 0.04
fraction unbound [11]: 0.1 to 0.2
fraction unbound [12]: 0.1 to 0.2
fraction unbound [13]: 0.1 to 0.2
fraction unbound [14]: 0.1 to 0.2
fraction unbound [15]: 0.1 to 0.2
ED50 (Rattus norvegicus [16]): 2.3 mg/kg
inhibition (INH) (Rattus norvegicus [17]): Non-Toxic
Activity (Rattus norvegicus [18]): inactive
Activity (Rattus norvegicus [19]): inactive
Activity (Rattus norvegicus [20]): inactive
Activity (Rattus norvegicus [21]): inactive
Activity (Rattus norvegicus [22]): Active
solubility thermodynamic [23]: 2000 µg/mL (≈ 5.6 mM)
pIC50 (Cytochrome P450 1A2): < 4.30
pIC50 (Cytochrome P450 2C9): < 4.30
pIC50 (Cytochrome P450 2C19): < 4.30
pIC50 (Cytochrome P450 2D6): < 4.30
pIC50 (Cytochrome P450 3A4): < 4.30
pIC50 [24]: < 4.52
pIC50 [25]: < 4.52
Activity (HepG2): Non-Toxic
Activity (Salmonella typhimurium [26]): Non-Toxic
Activity (Salmonella typhimurium [27]): Non-Toxic
Activity (Rattus norvegicus [28]): Non-Toxic
Activity (Rattus norvegicus [29]): Toxic
Activity (Rattus norvegicus [30]): Non-Toxic
Activity (Rattus norvegicus [31]): Non-Toxic
Activity (Rattus norvegicus [32]): Non-Toxic
Stability [33]: Stable
